In ChEMBL document CHEMBL3994610, “A Macrocyclic Agouti-Related Protein/[Nle4,DPhe7]α-Melanocyte Stimulating Hormone Chimeric Scaffold Produces Subnanomolar Melanocortin Receptor Ligands” (J Med Chem, 2017):
Square brackets hold non-standard residues; d marks the D form. Peptide text beside a SMILES is read from it. Dap = NC[C@H](N)C(=O)O

Key:
[1] = target: Melanocortin receptor 3 (Homo sapiens) (UniProt P41968); experiment: Agonist activity at human MC3R expressed in CHO cells assessed as increase in IBMX-induced cAMP accumulation at 10 uM after 45 mins by [125I]cAMP flash plate assay relative to MT-2
Chain of Melanocortin receptor 3 (Homo sapiens) (P41968 whole entry, looked up): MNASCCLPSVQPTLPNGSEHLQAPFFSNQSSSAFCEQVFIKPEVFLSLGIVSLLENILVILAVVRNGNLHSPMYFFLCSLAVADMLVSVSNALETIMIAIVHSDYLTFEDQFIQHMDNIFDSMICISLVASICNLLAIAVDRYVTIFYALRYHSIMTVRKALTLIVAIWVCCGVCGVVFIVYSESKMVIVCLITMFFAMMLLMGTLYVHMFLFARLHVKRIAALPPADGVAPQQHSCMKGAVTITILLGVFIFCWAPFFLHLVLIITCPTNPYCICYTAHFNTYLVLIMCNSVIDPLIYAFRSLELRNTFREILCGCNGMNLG

Mus musculus [2] = organism: Mus musculus; experiment: Selectivity ratio of EC50 for mouse MC3R to EC50 for mouse MC4R
Mus musculus [3] = organism: Mus musculus; experiment: Selectivity ratio of EC50 for mouse MC3R to EC50 for mouse MC5R
[4] = target: Melanocortin receptor 3 (Mus musculus) (UniProt P33033); experiment: Agonist activity at mouse MC3R expressed in HEK293 cells assessed as increase in forskolin-induced cAMP accumulation at 100 uM preincubated for 2 hrs followed by biotinylated cAMP addition and subsequent incubation for 2 hrs by AlphaScreen assay relative to NDP-MSH; assay type: functional, cell-based
Chain of Melanocortin receptor 3 (Mus musculus) (P33033 whole entry): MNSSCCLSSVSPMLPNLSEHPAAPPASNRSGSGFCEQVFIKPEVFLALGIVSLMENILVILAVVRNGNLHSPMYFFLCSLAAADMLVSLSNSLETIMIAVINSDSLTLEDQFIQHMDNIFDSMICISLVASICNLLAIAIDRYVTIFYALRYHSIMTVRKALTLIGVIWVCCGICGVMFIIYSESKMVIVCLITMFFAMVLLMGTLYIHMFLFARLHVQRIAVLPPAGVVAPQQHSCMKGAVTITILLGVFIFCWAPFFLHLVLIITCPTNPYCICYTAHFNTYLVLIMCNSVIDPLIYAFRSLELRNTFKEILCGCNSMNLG
Outline: (§1)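 HEK293 cells stably expressing mouse MC1R, MC3R, MC4R or MC5R, at 70-90% confluence, were detached with Versene at 37 °C and plated at 10,000 cells/well. Stimulation buffer was HBSS with 5 mM HEPES, 0.5 mM IBMX and 0.1% BSA, pH 7.4, plus anti-cAMP acceptor beads. Peptide from 10^-2 M DMSO stock was added and incubated 2 hr in the dark at room temperature. Forskolin at 10^-4 M was the reference stimulus.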

Mus musculus [5] = organism: Mus musculus; experiment: Selectivity ratio of EC50 for mouse MC3R to EC50 for mouse MC1R
[6] = target: Melanocortin receptor 4 (Mus musculus) (UniProt P56450); experiment: Agonist activity at mouse MC4R expressed in HEK293 cells assessed as increase in forskolin-induced cAMP accumulation at 100 uM preincubated for 2 hrs followed by biotinylated cAMP addition and subsequent incubation for 2 hrs by AlphaScreen assay relative to NDP-MSH; assay type: functional, cell-based
Chain of Melanocortin receptor 4 (Mus musculus) (P56450 whole entry): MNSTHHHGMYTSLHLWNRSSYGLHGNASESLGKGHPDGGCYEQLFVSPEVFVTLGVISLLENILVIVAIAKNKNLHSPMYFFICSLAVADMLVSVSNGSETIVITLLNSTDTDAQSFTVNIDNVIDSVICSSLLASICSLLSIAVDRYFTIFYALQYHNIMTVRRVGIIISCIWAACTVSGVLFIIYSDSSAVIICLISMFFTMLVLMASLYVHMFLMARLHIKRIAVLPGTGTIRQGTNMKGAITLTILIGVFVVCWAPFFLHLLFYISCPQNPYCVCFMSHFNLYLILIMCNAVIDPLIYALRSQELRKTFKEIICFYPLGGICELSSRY
Outline: as §1

Mus musculus [7] = organism: Mus musculus; experiment: Selectivity ratio of EC50 for mouse MC4R to EC50 for mouse MC3R
[8] = target: Melanocortin receptor 5 (Mus musculus) (UniProt P41149); experiment: Agonist activity at mouse MC5R expressed in HEK293 cells assessed as increase in forskolin-induced cAMP accumulation at 100 uM preincubated for 2 hrs followed by biotinylated cAMP addition and subsequent incubation for 2 hrs by AlphaScreen assay relative to NDP-MSH; assay type: functional, cell-based
Chain of Melanocortin receptor 5 (Mus musculus) (P41149 whole entry): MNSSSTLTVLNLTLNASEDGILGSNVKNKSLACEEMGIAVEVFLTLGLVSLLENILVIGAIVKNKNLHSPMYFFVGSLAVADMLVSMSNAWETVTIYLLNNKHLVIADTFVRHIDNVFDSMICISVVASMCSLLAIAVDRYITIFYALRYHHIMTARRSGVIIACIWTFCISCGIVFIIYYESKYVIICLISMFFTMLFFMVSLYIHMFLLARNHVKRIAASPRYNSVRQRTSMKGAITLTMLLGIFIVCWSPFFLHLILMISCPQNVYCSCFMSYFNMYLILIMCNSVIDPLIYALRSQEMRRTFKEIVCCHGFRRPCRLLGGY
Outline: as §1

Melanocortin receptor 3 = Melanocortin receptor 3 (Mus musculus, UniProt P33033); experiment: Agonist activity at mouse MC3R expressed in HEK293 cells assessed as increase in forskolin-induced cAMP accumulation preincubated for 2 hrs followed by biotinylated cAMP addition and subsequent incubation for 2 hrs by AlphaScreen assay; assay type: functional, cell-based
Chain of Melanocortin receptor 3 (P33033 whole entry): as the sequence (P33033 whole entry) above
Outline: as §1

[9] = target: Melanocyte-stimulating hormone receptor (Mus musculus) (UniProt Q01727); experiment: Agonist activity at mouse MC1R expressed in HEK293 cells assessed as increase in forskolin-induced cAMP accumulation at 100 uM preincubated for 2 hrs followed by biotinylated cAMP addition and subsequent incubation for 2 hrs by AlphaScreen assay relative to NDP-MSH; assay type: functional, cell-based
Chain of Melanocyte-stimulating hormone receptor (Mus musculus) (Q01727 whole entry, looked up): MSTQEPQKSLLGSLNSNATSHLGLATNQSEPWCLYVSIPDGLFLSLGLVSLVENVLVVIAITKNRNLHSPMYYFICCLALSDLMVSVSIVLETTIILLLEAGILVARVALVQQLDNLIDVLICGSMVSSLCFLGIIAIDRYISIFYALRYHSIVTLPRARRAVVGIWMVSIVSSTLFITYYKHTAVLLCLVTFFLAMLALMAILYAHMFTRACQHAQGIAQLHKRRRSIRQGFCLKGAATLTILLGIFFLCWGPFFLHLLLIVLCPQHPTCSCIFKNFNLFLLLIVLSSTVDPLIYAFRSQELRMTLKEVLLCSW
Outline: as §1

Mus musculus [10] = organism: Mus musculus; experiment: Selectivity ratio of EC50 for mouse MC5R to EC50 for mouse MC1R
Melanocortin receptor 5 = Melanocortin receptor 5 (Mus musculus, UniProt P41149); experiment: Agonist activity at mouse MC5R expressed in HEK293 cells assessed as increase in forskolin-induced cAMP accumulation preincubated for 2 hrs followed by biotinylated cAMP addition and subsequent incubation for 2 hrs by AlphaScreen assay; assay type: functional, cell-based
Chain of Melanocortin receptor 5 (P41149 whole entry): as the sequence (P41149 whole entry) above
Outline: as §1

Mus musculus [11] = organism: Mus musculus; experiment: Selectivity ratio of EC50 for mouse MC4R to EC50 for mouse MC1R

SMILES	Ratio EC50 (Mus musculus [3])	Activity [4]	Ratio EC50 (Mus musculus [5])	Activity [6]	also measured
CCCC[C@H](NC(C)=O)C(=O)N[C@H]1CC(=O)NCCCC[C@@H](C(=O)N2CCC[C@H]2C(=O)N[C@H](C(N)=O)C(C)C)NC(=O)[C@H](Cc2c[nH]c3ccccc23)NC(=O)[C@H](CCCNC(=N)N)NC(=O)[C@@H](Cc2ccccc2)NC(=O)[C@@H]2CCCN2C1=O	–	–	–	–	Efficacy [1]: 12%
C[C@@H]1NC(=O)[C@H](CC(N)=O)NC(=O)[C@H](Cc2c[nH]c3ccccc23)NC(=O)[C@H](CCCNC(=N)N)NC(=O)[C@@H](Cc2ccccc2)NC(=O)[C@H](Cc2cnc[nH]2)NC(=O)[C@@H]2CCCN2C(=O)[C@H]2CCCN2C(=O)[C@H](Cc2ccccc2)NC1=O (cyclo(H[dF]RWNAF[dP]P))	–	–	–	–	Ratio EC50 (Mus musculus [2]): 23
C[C@@H]1NC(=O)[C@H](CN)NC(=O)[C@H](Cc2c[nH]c3ccccc23)NC(=O)[C@H](CCCNC(=N)N)NC(=O)[C@@H](Cc2ccccc2)NC(=O)[C@H](Cc2cnc[nH]2)NC(=O)[C@@H]2CCCN2C(=O)[C@H]2CCCN2C1=O (cyclo(H[dF]RW[Dap]A[dP]P))	> 100	–	–	–	Ratio EC50 (Mus musculus [2]): 25
C[C@@H]1NC(=O)[C@H](CC(N)=O)NC(=O)[C@H](Cc2c[nH]c3ccccc23)NC(=O)[C@H](CCCNC(=N)N)NC(=O)[C@@H](Cc2ccccc2)NC(=O)[C@@H]2CCCN2C(=O)[C@H]2CCCN2C(=O)[C@H](Cc2ccccc2)NC1=O (cyclo(P[dF]RWNAF[dP]))	> 1000	45%	> 100	–	Ratio EC50 (Mus musculus [7]): > 300
C[C@@H]1NC(=O)[C@H](CN)NC(=O)[C@H](Cc2c[nH]c3ccccc23)NC(=O)[C@H](CCCNC(=N)N)NC(=O)[C@@H](Cc2ccccc2)NC(=O)[C@@H]2CCCN2C(=O)[C@H]2CCCN2C(=O)[C@H](Cc2ccccc2)NC1=O (cyclo(P[dF]RW[Dap]AF[dP]))	–	70%	–	–	Activity [9]: 45%

The next lines start with results.

Ratio EC50 (Mus musculus [3])	Activity [4]	Ratio EC50 (Mus musculus [5])	Activity [6]	SMILES	also measured
> 100	65%	> 100	–	N=C(N)NCCC[C@@H]1NC(=O)[C@@H](Cc2ccccc2)NC(=O)[C@H](Cc2cnc[nH]2)NC(=O)[C@@H]2CCCN2C(=O)[C@H]2CCCN2C(=O)[C@H](CN)NC(=O)[C@H](Cc2c[nH]c3ccccc23)NC1=O (cyclo(H[dF]RW[Dap][dP]P))	–
–	60%	–	65%	N=C(N)NCCC[C@@H]1NC(=O)[C@@H](Cc2ccccc2)NC(=O)[C@H](Cc2cnc[nH]2)NC(=O)[C@@H]2CCCN2C(=O)[C@H]2CCCN2C(=O)[C@H](Cc2c[nH]c3ccccc23)NC1=O (cyclo(H[dF]RW[dP]P))	–
> 1000	55%	> 100	–	C[C@@H]1NC(=O)[C@H](CC(N)=O)NC(=O)[C@H](Cc2c[nH]c3ccccc23)NC(=O)[C@H](CCCNC(=N)N)NC(=O)[C@@H](Cc2ccccc2)NC(=O)[C@@H]2CCCN2C(=O)[C@H]2CCCN2C1=O (cyclo(P[dF]RWNA[dP]))	Ratio EC50 (Mus musculus [7]): > 100
–	–	> 2500	85%	N=C(N)NCCC[C@@H]1NC(=O)[C@@H](Cc2ccccc2)NC(=O)[C@@H]2CCCN2C(=O)[C@H]2CCCN2C(=O)[C@H](CC(N)=O)NC(=O)[C@H](Cc2c[nH]c3ccccc23)NC1=O (cyclo(P[dF]RWN[dP]))	Activity [8]: 25%; EC50 (Melanocortin receptor 3): > 100 µM; Activity [9]: 85%
> 1000	70%	–	–	C[C@@H]1NC(=O)[C@H](CN)NC(=O)[C@H](Cc2c[nH]c3ccccc23)NC(=O)[C@H](CCCNC(=N)N)NC(=O)[C@@H](Cc2ccccc2)NC(=O)[C@@H]2CCCN2C(=O)[C@H]2CCCN2C1=O (cyclo(P[dF]RW[Dap]A[dP]))	Ratio EC50 (Mus musculus [7]): > 300
–	–	> 500	35%	N=C(N)NCCC[C@@H]1NC(=O)[C@@H](Cc2ccccc2)NC(=O)[C@@H]2CCCN2C(=O)[C@H]2CCCN2C(=O)[C@H](CN)NC(=O)[C@H](Cc2c[nH]c3ccccc23)NC1=O (cyclo(P[dF]RW[Dap][dP]))	Ratio EC50 (Mus musculus [10]): > 500; EC50 (Melanocortin receptor 5): > 100 µM; EC50 (Melanocortin receptor 3): > 100 µM; Activity [9]: 75%; Ratio EC50 (Mus musculus [11]): > 500
–	–	–	50%	N=C(N)NCCC[C@@H]1NC(=O)[C@@H](Cc2ccccc2)NC(=O)[C@@H]2CCCN2C(=O)[C@H]2CCCN2C(=O)[C@H](Cc2c[nH]c3ccccc23)NC1=O (cyclo(P[dF]RW[dP]))	EC50 (Melanocortin receptor 3): > 100 µM
